Rows were chosen to be rich in hits. Some 1.2% of all compounds tested hit in one or more screens of this group.
RAD52 inh: RAD52 DNA annealing inhibitors, primary screen, biochemical, FRET, single point, set 2. DNA repair protein RAD52 homolog (Homo sapiens), P43351. recombinant RAD52 DNA annealing, FRET fluorescence. inhibition, % at 18.7 µM. actives 0.46% (n = 360,000). AID 651710, 2012;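 active = every replicate showing at least 50% inhibition; inconclusive = mean inhibition at least 50% but not in every replicate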
RAD54 inh: inhibitors of human RAD54 branch migration, primary screen, biochemical, fluorescence, single point | DNA repair and recombination protein RAD54-like (Homo sapiens), Q92698 | RAD54 Holliday junction branch migration, FAM/BHQ fluorescence | inhibition, % at 10.4 µM | actives 0.14% (n = 360,000) | AID 602329, 2012;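 active = mean normalized replicate activity at least 40 and at least half of replicates scoring 40 or more; inconclusive = only one of the two criteria met; inactive = mean below 40 and under half of replicates reaching 40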;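 note: 0% = median of neutral control wells and 100% = median of positive control wells; inhibitors cause a drop in the FAM fluorescence signal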
Target sequence (Q92698 whole entry, looked up): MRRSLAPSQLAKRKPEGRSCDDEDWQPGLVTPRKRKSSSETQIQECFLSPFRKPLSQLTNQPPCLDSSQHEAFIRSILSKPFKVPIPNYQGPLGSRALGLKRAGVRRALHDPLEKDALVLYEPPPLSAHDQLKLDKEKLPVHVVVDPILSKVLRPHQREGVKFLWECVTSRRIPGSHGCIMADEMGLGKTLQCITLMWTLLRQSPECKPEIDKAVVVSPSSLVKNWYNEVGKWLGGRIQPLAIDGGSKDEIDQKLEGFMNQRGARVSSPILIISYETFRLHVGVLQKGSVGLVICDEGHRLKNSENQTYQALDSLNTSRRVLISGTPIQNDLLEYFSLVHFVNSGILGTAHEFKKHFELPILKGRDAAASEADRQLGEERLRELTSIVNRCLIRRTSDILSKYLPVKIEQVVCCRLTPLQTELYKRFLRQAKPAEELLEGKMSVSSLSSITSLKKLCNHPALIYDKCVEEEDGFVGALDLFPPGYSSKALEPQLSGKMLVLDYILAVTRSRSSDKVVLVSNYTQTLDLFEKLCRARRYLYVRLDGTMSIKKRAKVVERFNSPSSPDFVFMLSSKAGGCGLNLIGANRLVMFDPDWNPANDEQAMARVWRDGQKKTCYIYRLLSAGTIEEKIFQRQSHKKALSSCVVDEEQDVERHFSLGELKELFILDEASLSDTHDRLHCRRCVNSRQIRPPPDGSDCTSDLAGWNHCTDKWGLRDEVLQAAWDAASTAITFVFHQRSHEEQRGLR
FN deposition inh: inhibitors of fibronectin matrix deposition, primary screen, AH1F cells, Alexa488-fibronectin fluorescence, plate reader; AH1F fibroblasts, overnight; inhibition, % at 12.6 µM; actives 0.086% (n = 350,000); AID 743247, 2014;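 active = mean inhibition across replicates of 30% or more, regardless of how many single replicates reach that level; inconclusive = mean under 30% yet at least half of replicates reach 30%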;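 note: positive control wells lacked labelled fibronectin entirely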
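Material – AH1F fibroblast monolayer, labelled fibronectin deposition · Reagent – labelled fibronectin 24 nM · Timing – 1 h adhesion, overnight exposure · Measured by – fluorescence at 485 nm excitation, 525 nm emission · Read-out – inhibition of fibronectin deposition signal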
AF4-AF9 inh: inhibitors of AF4 peptide binding to AF9, primary screen, biochemical, AlphaScreen, biotin-AF4 peptide, FLAG-AF9, single point | inhibition, % at 10 µM | Protein AF-9 (Homo sapiens), P42568 | actives 0.47% (n = 350,000);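 active = every replicate reaching a set inhibition limit, whatever the replicate mean, cut at about 25% in these data; inconclusive = mean inhibition reaches that limit but some replicates miss it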;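 note: 0% = plate neutral control median and 100% = total signal loss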
N-glyco inh: increase of ERlucT glycosylation luciferase signal, primary screen, N-linked glycosylation inhibitor project, D54 ERlucT cells, luminescence, set 2; D54 ERlucT glycosylation luciferase reporter, 24 h; percent of 100 nM tunicamycin response; reporter increase, % at 12.5 µM; actives 0.23% (n = 360,000);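 active = mean luciferase reporter signal, scaled so untreated is 0 and the glycosylation-blocking control 100, at or above a set limit in every replicate; inconclusive = mean reaches the limit but not every replicate does; inactive = mean below the limit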;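 note: luciferase carries N-glycosylation sites so blocking glycosylation raises the light; 0% = median of neutral control wells and 100% = median of 100 nM tunicamycin wells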
NSD2 inh: NSD2 histone methyltransferase inhibitors, primary screen, biochemical, AlphaScreen, single concentration, set 2. inhibition, % at 12.5 µM. actives 0.54% (n = 310,000). NSD2 peptide methylation, 120 min; in the data active = inhibition above about 50%
* marks the source's active call; other numbers are inactive results; ? = inconclusive; . = no result given; ! = a repeat was not active.

SMILES	RAD52 inh	RAD54 inh	FN deposition inh	AF4-AF9 inh	N-glyco inh	NSD2 inh
CCN(CC)S(=O)(=O)c1cccc(NC(=O)CN2C(=O)NC3(CCC(C)CC3)C2=O)c1 (centres undefined)	-15.3	-2.7	7.7	-16.2	32.4*	-1.6
Nc1c(C(=O)Nc2ccc(S(=O)(=O)N3CCCC3)cc2)sc2nc3ccc(OC(F)(F)F)cc3cc12	.	-29.0	-5.7	.	99.6*	0.3
CO[C@H]1CN(C)C(=O)c2ccc(NC(=O)c3ccc(Oc4ccccc4)cc3)cc2OC[C@H](C)NC[C@H]1C	52.0*	7.2	6.5	11.9	.	.
O=C(Nc1ccccc1F)N1CCCCN2[C@H](CO)[C@@H](c3ccc(C4=CCCCC4)cc3)[C@H]2C1	55.8*	-11.1	.	19.1	.	.
CC(C)c1c(O)c2c(n(-c3ccccc3)c1=O)CCCC2	.	.	-2.2	.	0.3	-4.6
COc1cccc(N2CC(O)=C(c3nc4ccccc4c(=O)[nH]3)C2=N)c1	.	10.6	.	.	36.2*	.
Cc1ccc(-c2c3c(=O)n(C)c(=O)n(C)c3cn2Cc2cccnc2)cc1	.	-1.2	.	.	2.8	-0.7
COc1ccccc1Cn1[nH]nnc1=S	-13.1	1.0	-3.2	-2.9	1.1	101.2*
CC(C)(O)c1cn([C@@H]2C[C@@H]3O[C@@H](CO)CC[C@@H]3O[C@@H]2CCc2ccc(-c3ccncc3)cc2)nn1	5.4	.	.	-2.4	.	.
O=C(NCc1ccccc1)[C@H]1[C@H](CO)[C@H]2Cn3c(cccc3=O)[C@@H]1N2CC1CCCC1	14.2	-4.4	.	-1.8	.	.
CO[C@@H]1CN(C)C(=O)c2cc(NC(=O)C3CCCC3)ccc2OC[C@H](C)N(C(C)=O)C[C@@H]1C	.	3.5	11.5	.	.	.
CC(C)NC(=O)N(C)C[C@@H]1Oc2ncccc2C(=O)N(C)C[C@H]1C	.	.	0.2	.	.	.
CCCNC1=C(N(C(C)=O)c2cccc(F)c2)C(=O)c2ccccc2C1=O	-8.2	5.8	13.9	7.2	-22.7	78.1*
C#CCOCCOCCOCCNc1nc(N2CCN(C(=O)[C@H](CCCN=C(N)N)n3cc(C(N)[C@@H](C)CC)nn3)CC2)nc(N2CCN(C(=O)[C@H](CCC(=O)O)n3cc([C@@H](N)CC(N)=O)nn3)CC2)n1 (some centres undefined)	-7.1	-6.9	-15.1	1.6	1.6	.
COc1cc2c(cc1OC)C(c1ccccc1)=NCC2	-5.7	-1.3	3.5	0.3	0.2	-1.2
CNC[C@@H]1OCCCC[C@H](C)Oc2ccc(NC(=O)Nc3ccc(F)cc3)cc2C(=O)N([C@@H](C)CO)C[C@H]1C	-123.0	-10.6	.	0.5	.	.
COCC(=O)N1CC2(C1)CN(C(=O)CN1CCOCC1)[C@H](CO)c1c2c2ccc(OC)cc2n1C	.	.	.	-4.8	.	.
O=S(=O)(c1ccc(F)cc1)N1C[C@@H]2N[C@H](C1)C2c1ccc(-c2ccc(F)cc2)cc1 (some centres undefined)	87.1*!	.	3.5	-5.5	.	.
COc1ccc(-c2ocnc2C(=O)Nc2ccccc2N2CCCCC2)cc1	.	5.5	-1.7	.	-0.1	-6.7
CCC(=O)N[C@H]1CC[C@H](CC(=O)NCC2CCCCC2)O[C@H]1CO	5.6	-1.7	.	-1.0	.	.
S=c1nc[nH]c2nc[nH]c12	-7.6	-0.8	1.6	-4.4	247.3*	.
CC(C)c1ccc(NC(=O)CN2C(=O)NC3(CCCCCCC3)C2=O)cc1	-4.1	-4.2	-1.1	-0.5	37.3*	2.7
CCC(=O)N1CC2(CCN(Cc3ccc(Cl)cc3)CC2)c2c([nH]c3cc(OC)ccc23)[C@@H]1CO	.	.	.	26.1*	.	.
COc1cccc(S(=O)(=O)Nc2ccc3c(c2)[C@H]2C[C@@H](CC(=O)N[C@@H](C)c4ccccc4)O[C@@H](CO)[C@H]2O3)c1	-4.9	-2.2	.	-1.2	.	.
COc1ccc2c3c(n(C)c2c1)[C@H](CO)N(C(=O)C1CCCCC1)CC31CN(C(=O)Nc2cccc(F)c2)C1	8.9	.	.	0.5	.	.
SMILES	RAD52 inh	RAD54 inh	FN deposition inh	AF4-AF9 inh	N-glyco inh	NSD2 inh
COc1ccccc1CC(=O)OC(C)C(=O)Nc1ccc(S(=O)(=O)N2CCCCC2)cc1 (centres undefined)	-16.0	4.8	45.7*	0.8	-2.9	0.4
O=C(c1ccc(F)cc1)N1C[C@@H]2N[C@H](C1)C2c1ccc(-c2cncnc2)cc1 (some centres undefined)	15.3	.	-7.3	-7.4	.	.
COC(=O)c1cc(=O)n(-c2ccc(F)cc2)c(=Nc2ccc(F)cc2)s1	-13.0	-5.0	-3.3	26.6*	39.2*	.
Nc1ccc2nn(-c3ccccc3)nc2c1	-17.8	2.6	7.7	0.5	3.2	-4.0
COc1ccc(S(=O)(=O)N(C)C[C@@H]2Oc3ccc(NC(=O)Nc4ccc5c(c4)OCO5)cc3C(=O)N([C@@H](C)CO)C[C@@H]2C)cc1	-7.3	2.0	-4.8	4.1	.	.
O=C(Nc1ccc(Br)c(C(F)(F)F)c1)c1ccc(C(F)(F)F)cc1	-34.4	-3.5	39.6*	1.2	-5.9	-5.2
CN1CCN(C(=O)CCCN2C(=O)/C(=C/c3cccc(Br)c3)SC2=S)CC1	-5.4	-7.3	-2.6	27.4*	2.7	11.0
COc1ccc(OC)c(N/C(=N/c2nc(C)cc(C)n2)NC(C)=O)c1	0.6	.	4.5	27.1*	1.4	3.3
O=C(NCCCN1CCOCC1)c1cc(-c2ccccc2)on1	6.9	5.1	.	1.1	29.5*	-2.0
COc1ccc(/C=C2\SC(=S)N(CCCC(=O)N3CCN(C)CC3)C2=O)cc1	18.6	13.8	4.3	21.4	-0.6	21.4
O=C(COC(=O)c1ccc([N+](=O)[O-])o1)NC1CCCCC1	-15.5	1.6	3.4	-1.4	-0.3	5.4
c1ccc2c(-c3nc4ccccc4[nH]3)cccc2c1	0.2	.	5.9	-0.4	28.4*	-1.8
Cn1ccc2c(N3CCCC3)cc3c(c21)C1CCC3C1 (centres undefined)	-1.0	-2.3	-0.8	30.5*	12.2	.
COc1cc(C=C2C(=O)c3ccccc3C2=O)ccc1OCC(=O)N1CCOCC1	.	.	.	.	.	4.4
COc1ccc(CN(C)C[C@H]2OCCCC[C@H](C)Oc3ccc(NS(=O)(=O)c4cn(C)cn4)cc3C(=O)N([C@@H](C)CO)C[C@H]2C)cc1	9.0	-3.4	.	-1.4	.	.
COc1ccc(-c2csc(C3=C(O)CN(Cc4ccc(Cl)cc4)C3=N)n2)cc1OC	-11.2	3.3	.	-2.6	3.3	-2.1
NC(c1ccccc1)c1csc(Nc2ccc(C(=O)NCCO)cc2)n1 (centres undefined)	21.3	8.9	-5.7	1.7	2.2	0.2

Bioassay records deposited in PubChem BioAssay by Broad Institute.
